23 molecules from ChEMBL document CHEMBL4145692, “Discovery of a Locally and Orally Active CXCL12 Neutraligand (LIT-927) with Anti-inflammatory Effect in a Murine Model of Allergic Airway Hypereosinophilia” (J Med Chem, 2018) can be followed below.

One may read the Ki as the equilibrium dissociation constant of an inhibitor or competing ligand from its target.

≈ marks a conversion by molar mass, not a printed value.

Tested on in one data set: not listed separately
Nature of the data set: Kinetic solubility in pH 7.4 HEPES-BSA buffer at 5 uM incubated for 24 hrs at 20 degC by HPLC method. The data set is classed as physicochemical. Particulars: read-out: Kinetic_solubility. The method in brief:
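Compound added from 10 mM DMSO stock to 5 μM in pH 7.4 HEPES-BSA buffer (1 g/L BSA), shaken 24 h at 20 °C. After centrifugation, supernatant concentration measured by HPLC against 5 and 10 μM standards.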
Take `Cl.NCCOCCOCCOc1cc(/C=C/C(=O)c2ccc(Cl)cc2)ccc1O`: the solubility kinetic at 24 h, 5 µM is above 5 µM.
The same measure, in the same setting: under `COc1cc(/C=C(\C)C(=O)c2ccc(Cl)cc2)ccc1O` stands above 5 µM.
For `COc1cc(/C(C)=C/C(=O)c2ccc(Cl)cc2)ccc1O`, the solubility kinetic at 24 h, 5 µM is 2.6 µM (≈ 0.787 µg/mL).
Same read-out and setting: to `COc1cc(-c2cc(-c3ccc(Cl)cc3)nc(N)n2)ccc1O` belongs above 5 µM; to `COc1cc(/C=C/C(=O)c2c(Cl)cccc2Cl)ccc1O`, above 5 µM; to `COc1cccc(/C=C/C(=O)c2ccc(Cl)cc2)c1`, 0.36 µM (≈ 0.0982 µg/mL).
On the same count and under the same terms, under `COc1ccc(/C=C/C(=O)c2ccc(Cl)cc2)cc1O` stands above 5 µM; under `COc1cc(/C=C/C(=O)c2ccc(C)cc2)ccc1O`, above 5 µM; under `COc1cc(/C=C/C(=N/O)c2ccc(Cl)cc2)ccc1O`, above 5 µM.
As for `COc1cc(/C=C/C(=O)c2ccc(Cl)c(Cl)c2)ccc1O`, the solubility kinetic at 24 h, 5 µM was above 5 µM.
In the case of `COc1cc(/C=C/C(=O)c2cccc(Cl)c2Cl)ccc1O`, the solubility kinetic at 24 h, 5 µM was above 5 µM.
Still for that read-out and setting: under `COc1cc(/C=C/C(=O)c2ccc(C(F)(F)F)cc2)ccc1O` stands above 5 µM; under `COc1cc(/C=C/C(=O)c2ccc(Cl)cc2Cl)ccc1O`, above 5 µM; under `COc1cc(/C=C/C(=O)c2ccc(Cl)cc2)ccc1[N+](=O)[O-]`, above 5 µM.
The same measure, in the same setting: under `O=C(/C=C/c1ccc(O)cc1)c1ccc(Cl)cc1` stands above 5 µM.
Still for that read-out and setting: under `COc1cc(/C=C/C(=O)c2ccc(C(=O)O)cc2)ccc1O` stands above 5 µM; under `O=C(/C=C/c1ccc(O)c(O)c1)c1ccc(Cl)cc1`, above 5 µM; under `COc1cc(/C=C/C(=O)c2ccc(F)cc2)ccc1O`, above 5 µM.
`COc1cc(-c2cc(-c3ccc(Cl)cc3)nc(C)n2)ccc1O`: the solubility kinetic at 24 h, 5 µM was above 5 µM.
Still for that read-out and setting: to `COc1cc(/C=C/C(=O)c2cc(Cl)ccc2Cl)ccc1O` belongs above 5 µM; to `COc1ccc(/C=C/C(=O)c2ccc(Cl)cc2)cc1OC`, above 5 µM.

A further data set deals with Stromal cell-derived factor 1 (Homo sapiens, UniProt P48061). Briefly: Binding affinity to Texas Red-labelled CXCL12 (unknown origin) assessed as inhibition of CXCL12-Texas Red binding to EGFP-labeled human CXCR4 expressed in HEK293 cell membranes pre-incubated for 1 hr by FRET-based binding assay.
Sequence of Stromal cell-derived factor 1 (P48061 whole entry): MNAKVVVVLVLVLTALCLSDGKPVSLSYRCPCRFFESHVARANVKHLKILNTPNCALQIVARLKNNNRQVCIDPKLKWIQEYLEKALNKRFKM
Conditions: not given
In outline: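 HEK-293 cells stably expressing human EGFP-CXCR4, 10⁶ cells/ml in HEPES buffer pH 7.4 with 0.1% BSA, 21 °C. CXCL12-Texas Red (100 nM) was preincubated 1 h at room temperature with compound or DMSO, then added at t=150 s. FRET read as loss of EGFP emission at 510 nm (excitation 470 nm) up to equilibrium. Ki from dose-response curves.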
Consider `COc1cc(-c2cc(-c3ccc(Cl)cc3)n[nH]2)ccc1O`, for which the Ki is above 10000 nM.
Turning to `Cl.NCCOCCOCCOc1cc(/C=C/C(=O)c2ccc(Cl)cc2)ccc1O`, the Ki turned out to be 475 nM.
Still for that read-out and setting: to `COc1cc(CCC(=O)c2ccc(Cl)cc2)ccc1O` belongs above 10000 nM; to `COc1cc(/C=C(\C)C(=O)c2ccc(Cl)cc2)ccc1O`, above 5000 nM; to `COc1cc(/C(C)=C/C(=O)c2ccc(Cl)cc2)ccc1O`, above 10000 nM.
The same measure, in the same setting: to `COc1cc(-c2cc(-c3ccc(Cl)cc3)nc(N)n2)ccc1O` belongs above 10000 nM; to `COc1cc(/C=C/C(=O)c2c(Cl)cccc2Cl)ccc1O`, 71 nM; to `COc1cccc(/C=C/C(=O)c2ccc(Cl)cc2)c1`, above 10000 nM.
Same read-out and setting: under `COc1ccc(/C=C/C(=O)c2ccc(Cl)cc2)cc1O` stands above 10000 nM; under `COc1cc(/C=C/C(=O)c2ccc(C)cc2)ccc1O`, 285 nM.
As for `COc1cc(/C=C/C(=N/O)c2ccc(Cl)cc2)ccc1O`, the Ki is above 10000 nM.
In the case of `COc1cc(/C=C/C(=O)c2ccc(Cl)c(Cl)c2)ccc1O`, the Ki worked out at 714 nM.
Same read-out and setting: under `COc1cc(/C=C/C(=O)c2cccc(Cl)c2Cl)ccc1O` stands 357 nM; under `COc1cc(/C=C/C(=O)c2ccc(C(F)(F)F)cc2)ccc1O`, 1070 nM.
Same read-out and setting: under `COc1cc(/C=C/C(=O)c2ccc(Cl)cc2Cl)ccc1O` stands 48 nM; under `COc1cc(/C=C/C(=O)c2ccc(Cl)cc2)ccc1[N+](=O)[O-]`, above 10000 nM; under `O=C(/C=C/c1ccc(O)cc1)c1ccc(Cl)cc1`, 625 nM.
Same read-out and setting: to `COc1cc(/C=C/C(=O)c2ccc(C(=O)O)cc2)ccc1O` belongs 5350 nM; to `O=C(/C=C/c1ccc(O)c(O)c1)c1ccc(Cl)cc1`, 350 nM; to `COc1cc(/C=C/C(=O)c2ccc(F)cc2)ccc1O`, 430 nM.
With `COc1cc(-c2cc(-c3ccc(Cl)cc3)nc(C)n2)ccc1O`, the Ki stood at 1680 nM.
Same read-out and setting: to `COc1cc(/C=C/C(=O)c2cc(Cl)ccc2Cl)ccc1O` belongs 53 nM; to `COc1ccc(/C=C/C(=O)c2ccc(Cl)cc2)cc1OC`, above 10000 nM.
